Assay [1] concerns Canis familiaris. Nature of the assay: Percentage change in renal resistance in anesthetized dogs. The assay is classed as functional, Canis lupus familiaris. In a few lines:
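Anesthetized dogs, femoral artery and vein catheterized for BP and iv injection; at least 30 min recovery after surgery. Mean renal blood flow and mean arterial BP sampled at 1-min intervals over a 30-min control period, then 500 µg/kg given iv bolus in aqueous solution as Na salt, monitored 30 min more. Renal resistance = mean BP / mean RBF. Two dogs per compound; saline placebo in three dogs.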

Assay [2] concerns Canis familiaris. Nature of the assay: Mean heart rate in conscious dog at 0-1 hr after 5 mg/kg (po) compound administration. Type of assay: functional, Canis lupus familiaris. In a few lines:
(§1)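 Conscious dogs, 3 per group. Dose 5 mg/kg given orally in a gelatin capsule; lactose capsule as placebo. Renal blood flow (flow meters), arterial pressure (transducer) and heart rate recorded digitally every 2 min through a 30-min predrug control period and 5 h postdose. Readings averaged for the control period and for each posttreatment hour; means ± SE.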

The subject of assay [3] is Canis familiaris. Nature of the assay: Mean heart rate in conscious dog at 1-2 hr after 5 mg/kg (po) compound administration. The assay is classed as functional, Canis lupus familiaris. In a few lines:
as §1

Assay [4] relates to Canis familiaris. Nature of the assay: Mean heart rate in conscious dog at 2-3 hr after 5 mg/kg (po) compound administration. Type of assay: functional, Canis lupus familiaris. In a few lines: as §1
Assay [5] relates to Canis familiaris. Nature of the assay: Mean heart rate in conscious dog at 3-4 h after 5 mg/kg (po) compound administration. The assay is classed as functional, Canis lupus familiaris. In a few lines:
as §1

Assay [6] relates to Canis familiaris. Nature of the assay: Mean heart rate in conscious dog at 4-5 hr after 5 mg/kg (po) compound administration. The assay is classed as functional, Canis lupus familiaris. In a few lines:
as §1

For assay [7], the system named is Canis familiaris. Nature of the assay: Mean renal blood (RBF) flow in conscious dog at 0-1 hr after 5 mg/kg (po). Type of assay: functional, Canis lupus familiaris, Kidney. In a few lines: as §1
Assay [8] has as its system Canis familiaris. Nature of the assay: Mean renal blood flow (RBF) in conscious dog at 1-2h after 5 mg/kg (po). Type of assay: functional, Canis lupus familiaris, Kidney. In a few lines:
as §1

For assay [9], the system named is Canis familiaris. Nature of the assay: Mean renal blood flow (RBF) in conscious dog at 4-5 hr after 5 mg/kg (po). The assay is classed as functional, Canis lupus familiaris, Kidney. In a few lines: as §1
For assay [10], the system named is Canis familiaris. Nature of the assay: Mean renal blood flow (RBF) in conscious dog at 2-3 hr after 5 mg/kg (po). Type of assay: functional, Canis lupus familiaris, Kidney. In a few lines: as §1
Assay [11] concerns Canis familiaris. Nature of the assay: Mean renal blood flow in (RBF) conscious dog at 3-4 hr after 5 mg/kg (po). Type of assay: functional, Canis lupus familiaris, Kidney. In a few lines: as §1
For assay [12], the system named is Canis familiaris. Nature of the assay: Mean arterial blood pressure in conscious dog at 0-1 hr after 5 mg/kg (po) compound administration. The assay is classed as functional, Canis lupus familiaris. In a few lines:
as §1

Assay [13] deals with Canis familiaris. Nature of the assay: Mean arterial blood pressure in conscious dog at 1-2 hr after 5 mg/kg (po) compound administration. Type of assay: functional, Canis lupus familiaris. In a few lines:
as §1

In assay [14] the test system is Canis familiaris. Nature of the assay: Mean arterial blood pressure in conscious dog at 2-3 h after 5 mg/kg (po) compound administration. The assay is classed as functional, Canis lupus familiaris. In a few lines:
as §1

Assay [15] relates to Canis familiaris. Nature of the assay: Mean arterial blood pressure in conscious dog at 3-4 h after 5 mg/kg (po) compound administration. Type of assay: functional, Canis lupus familiaris. In a few lines: as §1
For assay [16], the system named is Canis familiaris. Nature of the assay: Mean arterial blood pressure in conscious dog at 4-5 h after 5 mg/kg (po) compound administration. Type of assay: functional, Canis lupus familiaris. In a few lines:
as §1

Consider `CCCCCC(O)CCCC(CCCc1cccc(C(=O)O)c1)C(C)=O` (stereo unspecified), for which the Change with Canis familiaris [1] is -20%.
Still for that read-out and setting: to `CCCCCC(O)CCCN(CCCc1ccc(C(=O)O)cc1)S(C)(=O)=O` (stereo unspecified) belongs 5%.
Consider `CCCCCC(O)CCCC(CCCc1ccc(C(=O)O)cc1)C(C)=O` (stereo unspecified), for which the HR amounted to 74 beats min-1 with Canis familiaris [2]; 73 beats min-1 in the assay with Canis familiaris [3]; 74 beats min-1 in the assay on Canis familiaris [4]; 64 beats min-1 in the assay with Canis familiaris [5]; 68 beats min-1 in the assay on Canis familiaris [6]. The RBF in the assay on Canis familiaris [7] was 137 mL/min; with Canis familiaris [8] it was 194 mL/min; in the assay on Canis familiaris [9], 124 mL/min; with Canis familiaris [10], 173 mL/min; in the assay on Canis familiaris [11], 139 mL/min. Moreover, the MABP was found to be 116 mmHg in the assay with Canis familiaris [12]; 106 mmHg with Canis familiaris [13]; 97 mmHg in the assay with Canis familiaris [14]; 95 mmHg in the assay with Canis familiaris [15]; 106 mmHg with Canis familiaris [16]. In addition, the Change in the assay on Canis familiaris [1] is given as -47%.
Turning to `CCCCCC(O)CCCC(Cc1ccc(CCC(=O)O)cc1)C(C)=O` (stereo unspecified), the Change in the assay on Canis familiaris [1] is given as 13%.
Still for that read-out and setting: the value for `CC(=O)C(CCCc1ccc(C(=O)O)cc1)CCCC1(O)CCCCC1` (stereo unspecified) was -42%.
Same read-out and setting: to `CS(=O)(=O)N(CCCc1ccc(C(=O)O)cc1)CCCC1(O)CCCCC1` belongs -7%; to `CS(=O)(=O)N(CC#CC1(O)CCCCC1)CCCc1ccc(C(=O)O)cc1`, -10%.
The same measure, in the same setting: to `CCCCCC(O)CCCC(CCCc1ccc(C(=O)O)cc1)C(C)O` (stereo unspecified) belongs -19%; to `CCCCCC(O)CCCC(CCCCc1ccccc1C(=O)O)C(C)=O` (stereo unspecified), 19%.
Consider `CCCOCC(O)CCCC(CCCc1ccc(C(=O)O)cc1)C(C)=O` (stereo unspecified), for which the Change with Canis familiaris [1] is recorded as -43%.
Same read-out and setting: the value for `CCCCCC(O)CCCC(CCCCc1ccc(C(=O)O)cc1)C(C)=O` (stereo unspecified) was 18%.

Values taken from ChEMBL document CHEMBL1122340, “11,12-secoprostaglandins. 6. Interphenylene analogues of acylhydroxyalkanoic acids and related compounds as renal vasodilators” (1983).
